Compound activity (PubChem)
An excerpt weighted towards active compounds, which were near 2.1% of everything screened.
AF4-AF9 inh = inhibitors of AF4 peptide binding to AF9, primary screen, biochemical, AlphaScreen, biotin-AF4 peptide, FLAG-AF9, single point; inhibition, % at 10 µM; 350,000 tested, 0.47% active; AID 651704, 2012;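 active means every replicate reaching a set inhibition limit, whatever the replicate mean, cut at about 25% in these data; inconclusive means mean inhibition reaches that limit but some replicates miss it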;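 further: 0% = plate neutral control median and 100% = total signal loss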
Target sequence (P42568 whole entry, looked up): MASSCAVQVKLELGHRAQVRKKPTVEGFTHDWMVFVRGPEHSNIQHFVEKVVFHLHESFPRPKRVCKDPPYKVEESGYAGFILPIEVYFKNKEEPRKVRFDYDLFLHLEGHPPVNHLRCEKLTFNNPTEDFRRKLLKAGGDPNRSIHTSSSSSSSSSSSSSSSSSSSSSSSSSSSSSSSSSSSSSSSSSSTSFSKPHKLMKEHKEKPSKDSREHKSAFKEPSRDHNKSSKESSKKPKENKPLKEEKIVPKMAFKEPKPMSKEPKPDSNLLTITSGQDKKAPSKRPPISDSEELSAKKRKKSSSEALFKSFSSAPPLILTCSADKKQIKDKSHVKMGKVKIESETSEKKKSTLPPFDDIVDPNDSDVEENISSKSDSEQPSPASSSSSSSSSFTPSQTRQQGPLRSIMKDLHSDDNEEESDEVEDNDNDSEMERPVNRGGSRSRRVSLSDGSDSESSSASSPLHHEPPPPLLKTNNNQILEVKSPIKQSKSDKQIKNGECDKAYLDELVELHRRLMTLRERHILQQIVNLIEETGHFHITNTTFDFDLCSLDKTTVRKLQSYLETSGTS
GSIS activator = GLuc luminescence reporter in INS-1E cells, primary screen for activators of glucose-dependent secretion of insulin; INS-1E GLuc reporter insulin secretion, 2-3 h; activation, % at 16.6 µM; 370,000 tested, 0.61% active; AID 743287, 2014;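 active means lowest replicate activation of at least 40%, so every replicate reaches that level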;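 further: 0% = median of neutral control wells and 100% = median of IBMX positive control wells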
EWS-Fli block = EWS/Fli-driven NR0B1 reporter inhibitors, primary screen, A673 cells, NR0B1 luciferase, luminescence, MLPCN library | inhibition, % at 12.6 µM | viability-normalised | 350,000 tested, 0.67% active;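 active means mean inhibition of at least 50% after viability correction, with every replicate also passing that limit; inconclusive means mean reaches 50% but only one of two replicates passes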;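 further: firefly luciferase signal divided by Alamar Blue viability fluorescence both relative to DMSO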
PAX8 reporter = inhibitors of PAX8-driven TPO luciferase reporter, primary screen, RMG-I cells, single concentration | SteadyGlo, 24 h | inhibition, % at 12.6 µM | 360,000 tested, 1.2% active;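 active means mean replicate inhibition at least 60% with every replicate also reaching 60%; inconclusive means only one of the two criteria is met; inactive means mean below 60% and not all replicates reaching 60%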;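 further: luciferase light reporting Pax8 driven TPO promoter activity; plate controls were median of neutral control wells for no effect and mitoxantrone controls for full effect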
PGC1a acetyl inh = inhibitors of PGC1a acetylation signal, primary screen, cell-based, U2OS, AlphaScreen, inhibitor mode; AID 651687, 2012; inhibition, % at 15.6 µM; 350,000 tested, 0.17% active; AlphaScreen anti-acetyl-lysine; with virally co-expressed GCN5 acetyltransferase;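 active means every replicate shows inhibition of at least 40%; inconclusive means mean inhibition at least 40% but some replicate below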;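 further: 0% = neutral control wells and 100% = positive control wells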
Xi reactivation = activators of inactive X chromosome reactivation, primary screen, imaging, XiGFP fibroblasts, GFP high-content imaging, set 2 | 360,000 tested, 0.055% active | XiGFP mouse fibroblasts, % GFP-positive cells imaging, 3 d; cells co-treated with 5-aza-dC sensitizer; scaled so ellipticine positive control = 100% | AID 743238, 2013 | activation, % at 7.58 µM;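 active means mean normalized replicate activation at least 10% and every replicate at or above 10%; inconclusive means only one of the two criteria met; inactive means mean below 10% and not all replicates reach 10%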;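 further: 0% = median of on-plate neutral control wells and 100% = ellipticine 6 µM median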
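assay system = SV40-immortalized XiGFP fibroblast cells, line 68-5-11 | buffer or medium = DMEM plus 5-aza-dC sensitizer | doses = single-point pinned compound dosing | times = 3-day compound exposure, then 15 min fixation at room temperature | benchmarks = positive control ellipticine, 6 µM final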
Numbers without * were called inactive; ? = inconclusive; · = no result given.

SMILES	AF4-AF9 inh	GSIS activator	EWS-Fli block	PAX8 reporter	PGC1a acetyl inh	Xi reactivation
C[C@@H]1CCCCO[C@H](CN(C)Cc2ccc(C(F)(F)F)cc2)[C@@H](C)CN([C@@H](C)CO)C(=O)c2cc(NS(=O)(=O)c3cn(C)cn3)ccc2O1	3.2	-15.2	1.2	·	3.9	0.2
Cc1ccc(-c2ccc(C3[C@H]4CNC[C@@H]3N4S(=O)(=O)c3ccc(C)cc3)cc2)cc1 (some centres undefined)	-4.6	3.9	9.0	-51.9	13.9	0.0
O=S(=O)(c1ccc(F)cc1)N1CC[C@@H]2[C@H](CO)Nc3ccc(-c4ccc(F)cc4)cc3[C@@H]21	·	6.0	-3.0	40.0	-12.3	0.0
CCC(=O)N[C@H]1C=C[C@@H](CC(=O)NCC2CC2)O[C@@H]1CO	-2.5	11.1	0.9	·	·	-0.1
Cc1ccc(C(=O)N/C(=C\c2ccccc2)C(=O)OCc2ccccc2)cc1	·	-23.4	·	·	·	·
C[C@@H]1CCCCO[C@@H](CN(C)C(=O)Nc2ccc(C(F)(F)F)cc2)[C@@H](C)CN([C@H](C)CO)C(=O)c2cc(NS(=O)(=O)c3ccc(F)cc3)ccc2O1	-0.4	31.3	·	66.3*	5.6	?
Nc1nc(Cl)nc2c1ncn2[C@@H]1O[C@H](CO)[C@@H](O)[C@H]1O	-0.7	·	0.8	69.9*	-5.3	-0.1
COc1cccc(S(=O)(=O)N[C@@H]2CC[C@H](CCn3cc(-c4ccccc4)nn3)O[C@@H]2CO)c1	-1.3	-7.0	52.7*	12.2	6.7	-0.2
O=C(NC1=NN(c2ccccc2)CC1)Nc1ccccc1F	0.9	-34.7	-35.7	-53.3	-1.9	50.3*
C[C@@H]1CCCCO[C@@H](CN(C)C)[C@H](C)CN([C@@H](C)CO)C(=O)c2cc(N(C)C)ccc2O1	0.0	19.8	·	-15.2	·	-0.4
COc1ccc(OC)c(-c2cc(-c3cccnc3)nc(N)c2C#N)c1	-5.4	·	56.5*	21.1	-0.1	0.0
O=C(Cc1ccccn1)NCC[C@@H]1CC[C@H](NC(=O)Nc2ccc(C(F)(F)F)cc2)[C@@H](CO)O1	2.4	2.6	-10.8	84.5*	50.3*	-0.1
CCCC/C(O)=C1\C(=O)CC(C)(C)CC1=Nc1ccccc1OC	5.2	-17.7	9.5	·	-5.2	·
COc1ccccc1N1CCN(Cc2cn[nH]c2-c2ccc(F)cc2)CC1	53.1*	0.0	2.5	3.8	-6.4	0.0
Cc1noc(C)c1S(=O)(=O)Nc1ccc2c(c1)C(=O)N([C@H](C)CO)C[C@@H](C)[C@@H](CN(C)Cc1ccc(Oc3ccccc3)cc1)O2	8.2	-4.7	66.6*	·	-12.0	0.1
C[C@@H](NC(=O)C[C@@H]1C=C[C@H](NC(=O)C2CCOCC2)[C@@H](CO)O1)c1ccccc1	0.7	8.0	-5.1	-5.5	-2.4	-0.1
CCCc1cc(NCCN(C)C)n2c(nc3ccccc32)c1C#N	-8.7	9.9	-0.5	-3.7	5.8	-0.1
C[C@H]1C=C(C(=O)N2CCN(Cc3ccccc3)CC2)O[C@@H](OCc2ccc(CO)cc2)C1	-0.9	·	-4.1	5.3	·	·
CC(C)C[C@H](NC(=O)c1nc[nH]c1C(=O)NC1CCN(C(=O)OC(C)(C)C)CC1)C(=O)OC(C)(C)C	7.1	346.1*	12.5	3.5	·	0.0
Cc1cc(C(C)(C)CC(C)(C)C)ccc1OCCOCC[N+](C)(C)Cc1ccccc1	22.3	333.2*	39.8	72.3*	-35.1	-0.3
CCOC(=O)c1cn(-c2ccccc2)nc1-c1cccnc1	·	·	·	0.2	-77.4	·
C[C@H](CO)N1C[C@H](C)[C@H](CN(C)Cc2ccc(Cl)c(Cl)c2)Oc2ccc(NC(=O)CCCN(C)C)cc2C1=O	3.3	4.6	70.2*	-9.2	0.9	-0.1
Cc1ccc(-n2ncc3c(=O)n(CC(=O)N4CCN(C(=O)c5ccco5)CC4)cnc32)cc1	-1.4	5.0	1.2	73.0*	4.4	0.4
O=C(Sc1cccc2cccnc12)c1ccc(F)cc1	19.3	16.3	49.0	106.2*	·	0.0
